Compound activity: PubChem, The Scripps Research Institute Molecular Screening Center
Hits are enriched below; roughly 1% of the tested compounds scored in any of these assays.
PME-1 primary – blocks human protein phosphatase methylesterase 1; actives 0.53% (n = 320,000); Q9Y570; recombinant PME-1, FP-Rh probe fluorescence polarization; inhibition, % at 5.9 µM;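 active = inhibition above the campaign mean of all compounds plus 3 SD, cut at about 26% in these data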;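 note: competitive labeling of PME-1 active site by serine hydrolase directed probe; 0% = PME-1 with DMSO and 100% = wells lacking PME-1 enzyme; inhibitors block probe labeling so polarization falls and inhibition rises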
Target sequence (Q9Y570 whole entry, looked up): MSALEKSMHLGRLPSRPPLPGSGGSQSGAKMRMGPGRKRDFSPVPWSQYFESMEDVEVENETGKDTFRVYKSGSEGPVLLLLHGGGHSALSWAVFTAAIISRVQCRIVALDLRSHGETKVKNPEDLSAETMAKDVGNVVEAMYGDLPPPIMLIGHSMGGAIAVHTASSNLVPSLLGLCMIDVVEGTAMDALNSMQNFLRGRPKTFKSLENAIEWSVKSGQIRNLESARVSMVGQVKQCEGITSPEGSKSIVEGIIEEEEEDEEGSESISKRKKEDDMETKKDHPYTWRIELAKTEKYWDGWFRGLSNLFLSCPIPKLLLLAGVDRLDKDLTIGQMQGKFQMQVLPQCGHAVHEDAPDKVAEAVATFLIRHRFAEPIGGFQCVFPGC
proCasp3 act – activates human procaspase-3 | P42574 | recombinant procaspase-3 D3A, Ac-DEVD-pNA absorbance 405 nm | activation, % at 8.5 µM | actives 0.11% (n = 330,000) | AID 463141;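 active = activation above the mean of all tested compounds plus 3 SD, cut at about 21% in these data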;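 note: 0% = DMSO alone and 100% = DMSO wells spiked with extra 5 µM PC-3 D3A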
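System: Procaspase-3 D3A mutant. Medium: Zinc-free 300 mM NaCl, 50 mM HEPES, 0.01% Triton X-100. Schedule: 1 h preincubation plus 2 h reaction at 25 °C. Measured by: 405 nm absorbance of p-nitroaniline, reads at 0 and 120 min. Read-out: percent activation relative to control range.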
procasp7 counter – counter-screen for procaspase-3 activators: activators of human procaspase-7; P55210; recombinant procaspase-7, Ac-DEVD-pNA absorbance 405 nm; D23A/D198A/D206A triple mutant, cannot self-cleave; scale: DMSO 0, 5 µM enzyme 100; activation, % at 8.5 µM; actives 0.093% (n = 330,000);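 active = percent activation above the screen-wide mean plus 3 SD, cut at about 25% in these data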
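Assay system: Uncleavable procaspase-7 mutant enzyme | Input: 2 µM procaspase-7 mutant as dispensed | Timing: 1 h compound preincubation, 2 h substrate cleavage, 25 °C | Repeats: One well per compound | Control set: DMSO wells as 0%, DMSO with 5 µM added PC-7 as 100% | Technique: Epi-absorbance of released pNA at 405 nm, two timepoints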
LYPLA1 counter – counter-screen for PME1 inhibitors: inhibitors of human LYPLA1. recombinant LYPLA1, FP-Rh probe fluorescence polarization. actives 0.16% (n = 320,000). AID 2174. inhibition, % at 5.9 µM;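 active = inhibition above the mean of all tested compounds plus 3 SD, set per campaign, cut at about 14% in these data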;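 note: inhibitors block serine hydrolase probe labeling of LYPLA1 so polarization falls; 0% = enzyme with DMSO and 100% = wells lacking LYPLA1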
Target sequence (O75608 whole entry, looked up): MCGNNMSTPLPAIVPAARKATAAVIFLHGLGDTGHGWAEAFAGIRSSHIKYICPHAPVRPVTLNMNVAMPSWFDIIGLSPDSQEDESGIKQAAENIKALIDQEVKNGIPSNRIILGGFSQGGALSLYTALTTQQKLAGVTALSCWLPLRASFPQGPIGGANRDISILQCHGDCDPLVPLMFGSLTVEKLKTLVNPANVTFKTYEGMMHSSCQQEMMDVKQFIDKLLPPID
LYPLA2 counter – LYPLA2 (human) inhibition in PME1 counter-screen | O95372 | recombinant LYPLA2, FP-Rh probe fluorescence polarization | inhibition, % at 5.9 µM | actives 0.38% (n = 320,000);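 active = inhibition above the screen-wide mean plus 3 SD, limit set per campaign, cut at about 26% in these data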;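 note: 0% = LYPLA2 with DMSO and 100% = wells lacking LYPLA2 enzyme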
Fam108B inh – counter-screen for RBBP9 inhibitors: inhibitors of mouse Fam108B | recombinant Fam108B, FP-Rh probe fluorescence polarization | inhibition, % at 9.51 µM | actives 0.33% (n = 300,000) | AID 1947;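 active = inhibition above the screen mean inhibition plus 3 SD, computed separately per campaign, cut at about 18% in these data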;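 note: inhibitors lower polarization as less probe binds the enzyme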
Numbers without * were called inactive; . = no result given.

SMILES	PME-1 primary	proCasp3 act	procasp7 counter	LYPLA1 counter	LYPLA2 counter	Fam108B inh
Cc1ccccc1C(=O)Nc1ccc(N2CCN(C(=O)c3ccco3)CC2)cc1	0	-7	-4	1	17	-1
CCOc1cccc(/C=C/c2ccc3cccc(O)c3n2)c1O	36*	.	1	-6	-3	3
CCOc1ccc2c(c1)sc(N)[n+]2Cc1cc(C)cc2cccnc12	12	8	-3	0	35*	1
CCOc1ccc(N=C/C=C/c2ccccc2)c(O)c1	58*	-9	-9	3	4	2
COc1ccccc1NS(=O)(=O)c1ccc(N/N=C/c2ccccc2OCC(=O)O)c([N+](=O)[O-])c1	54*	-3	2	3	6	8
Cc1ccc(NC(=O)COC(=O)CN2C(=O)c3ccccc3C2=O)cc1	1	-5	6	1	1	.
CC(=O)NC(c1cccs1)c1cc([N+](=O)[O-])c2cccnc2c1O (stereo not given)	34*	-11	-7	-3	-4	-1
O=C(O)c1ccc(N=Nc2c(O)[nH]c3cc(Cl)ccc23)cc1	53*	-8	-1	6	2	2
COc1cc2c(cc1OC)CN(CC(=O)Nc1ccc(Cl)c(S(=O)(=O)N(C)C)c1)CC2	40*	-9	4	-1	-10	-3
CC(C)c1ccc2[nH]c(O)c(N=NC(=O)c3ccc(CSc4nncn4C)cc3)c2c1	30*	-4	-6	0	0	-4
Fc1ccccc1-c1cc2ncccc2cn1	-6	1	3	1	2	.
O=C(NCc1cccc(C(F)(F)F)c1)c1cc(Cl)ccc1Cl	6	-3	4	1	-2	2
Cn1cnnc1SCc1ccc(C(=O)NN)cc1	-2	3	10	3	0	7
COc1cccc(S(=O)(=O)NCc2ccc(C(=O)N3CCN(c4ccccc4)CC3)cc2)c1	5	-4	-9	2	20	-1
O=C1C(=Cc2ccc(Br)o2)C(=O)c2ccccc21	-7	-6	-4	-7	2	55*
COc1ccc(/C=N/NC(=S)NCc2ccccc2)cc1OC	4	9	-2	0	3	-1
Cc1ccsc1/C=N/n1c(-c2cc(-c3ccccc3)n[nH]2)n[nH]c1=S	35*	-13	-11	2	5	5
Cn1nc(C(=O)NNC(=O)C2CSC3(C)CCC(=O)N23)c2ccccc2c1=O (stereo not given)	-1	-7	-7	3	7	0
CC1Oc2ccccc2C=C1/C=N/Nc1ccc(C(=O)O)cc1 (stereo not given)	34*	-38	-30	7	3	0
c1ccc2c(c1)OCCc1c-2[nH]c2ccccc12	33*	-4	-8	0	0	2
Cc1ccc(N2C(=O)N(CC(=O)Nc3c(C)cc(C)cc3Cl)C(=O)C2C)cc1 (stereo not given)	-3	-3	5	3	-3	-2
CC1=NC(=O)C(N=Nc2cccc(O)c2)N1c1ccccc1 (stereo not given)	30*	-10	-9	-5	-4	4
S=c1[nH]c(-c2ccccc2)cn1/N=C/c1cccc2ccccc12	28*	-12	-25	-8	-1	17
CCC(=O)Nc1ccc(N2CCN(C(=O)c3cccs3)CC2)cc1	4	2	-6	-2	1	6
Cc1cc(C)cc(CC(Cc2nc3ccccc3[nH]2)c2nc3ccccc3[nH]2)c1 (stereo not given)	-11	-1	10	-15	-23	-6
SMILES	PME-1 primary	proCasp3 act	procasp7 counter	LYPLA1 counter	LYPLA2 counter	Fam108B inh
COc1ccc(-c2csc(NC(=O)c3ccccc3NS(=O)(=O)c3ccc(F)c(F)c3)n2)cc1	31*	-2	-2	4	12	18
CNS(=O)(=O)c1cc(C(=O)OCC(=O)NC2CCCc3ccccc32)ccc1Cl (stereo not given)	28*	7	7	1	5	3
O=C(Nc1cccc2ncccc12)c1ccc(F)cc1	-4	9	5	-2	4	5
Cc1cc(C)nc(NS(=O)(=O)c2ccc(CC(C)C)cc2)c1	3	2	4	-3	0	-6
CC1(C)CC(=O)C2=C(C1)N1C(=C(C#N)C2c2ccc(Cl)cc2)N=C(N)c2ccccc21 (stereo not given)	31*	-16	-11	-3	-2	1
CCn1c2ccccc2c2cc(NC(=O)c3ccc(C)c([N+](=O)[O-])c3)ccc21	37*	1	9	-9	-10	-3
C=CCc1ccccc1Oc1cc(F)nc(N)n1	0	-3	-7	4	8	4
O=C(NC1CCCCNC1=O)c1ccco1 (stereo not given)	4	-3	8	-4	-2	-1
O=[N+]([O-])c1ccc(NCCCNS(=O)(=O)c2ccc(Cl)cc2)c(Cl)c1	-1	-5	0	-2	27*	-7
CCOc1ccc2nc(N3CCCCCC3)sc2c1	-3	0	7	-1	3	-1
O=C1CCCc2c1[nH]c1ccccc21	3	-2	2	2	-2	1
CC(C)C(=O)Nc1ccc(N2CCN(C(=O)c3cccs3)CC2)cc1	-3	-4	-1	-3	14	7
Cc1nn(-c2ccccc2)c2sc(-c3n[nH]c(=S)o3)cc12	39*	-2	-14	9	6	7
Cc1c(C(=O)O)cccc1-c1ccc(/C=N/Nc2ccc(Br)cc2)o1	29*	-11	-26	7	14	7
CC1CCCCC1NC(=O)COc1ncnc2sccc12 (stereo not given)	-1	-6	1	-4	-5	.
CSc1ccccc1NC(=O)CN1CC(C)OC(C)C1 (stereo not given)	7	1	4	4	4	3
COc1ccccc1NS(=O)(=O)c1cccc(C(=O)NNC(=O)c2ccc(O)c(Cl)c2)c1	1	3	8	3	2	1
CCC(=O)NC(c1cccs1)c1cc([N+](=O)[O-])c2cccnc2c1O (stereo not given)	27*	-10	-2	-1	4	10
O=C(Nc1ccc(N2CCOCC2)cc1)Nc1ccc(Cl)c(Cl)c1	28*	-4	-7	-7	5	14
Cn1c2ccccc2c2cc(/C=N/NC(=O)c3ccc(O)cc3O)ccc21	47*	18	9	-14	-18	15
O=C(/C=C/c1cn(-c2ccccc2)nc1-c1ccccc1)Nc1ccc(C(=O)O)cc1	-68	-5	-4	-30	-64	-30
